The test system of test [1] is Saccharomyces cerevisiae. The test can be described thus: Inhibition of Saccharomyces cerevisiae alpha-glucosidase at 1 mM using […] preincubated for 5 mins followed by substrate addition and measured after 15 mins relative to control. Particulars: in the assay text read “p-nitrophenyl alpha-D-glucopyranoside” for “p-nitrophenyl beta-D-glucopyranoside”. The method in brief: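 Single-concentration screen at 1 mM against S. cerevisiae α-glucosidase. p-Nitrophenyl-α-D-glucopyranoside substrate was fixed at 1 mM, well above the Km determined in fixed-time runs, to saturate the enzyme. Inhibition is relative to the negative control, with significance by Student t-test (p < 0.05).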

Test [2] is described as follows: Inhibition of Saccharomyces cerevisiae alpha-glucosidase using […] preincubated for 5 mins followed by substrate addition and measured after 15 mins. As to conditions: in the assay text read “p-nitrophenyl alpha-D-glucopyranoside” for “p-nitrophenyl beta-D-glucopyranoside”. The method in brief: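 S. cerevisiae α-glucosidase with p-nitrophenyl-α-D-glucopyranoside substrate fixed at 1 mM (above Km, saturating). Inhibitor was tested across a 10^-3–10^-9 M range. IC50 was obtained by nonlinear regression of the concentration–inhibition data.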

The target in a further test is Alpha glucosidase (Homo sapiens, UniProt O43451+P10253+P14410+Q2M2H8). Kind of test: Inhibition of alpha-glucosidase (unknown origin) using p-nitrophenyl beta-D-glucopyranoside as substrate measured after 20 mins. The format is protein assay.
The test system of test [3] is Rattus norvegicus. Kind of test: In vivo inhibition of intestinal maltase-glucoamylase in Wistar rat assessed as reduction in postprandial hyperglycemia at 2.2 mg/kg, po pretreated for 30 mins followed by maltose challenge and measured after 30 to 120 mins by OMTT. The test is classed as functional, organism-based. The method in brief: (§1)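 Male Wistar rats received the test agent per os at the dose in the line, then a 2 g/kg maltose load. Blood glucose was followed after the maltose challenge. n = 5 per group, reported as m ± SEM. Comparisons were by 1-way ANOVA against vehicle and the reference group.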

Test [4] deals with Saccharomyces cerevisiae. Kind of test: Potency index, ratio of acarbose IC50 to test compound IC50 for Saccharomyces cerevisiae alpha-glucosidase.
In test [5] the test system is Rattus norvegicus. Kind of test: In vivo inhibition of intestinal maltase-glucoamylase in Wistar rat assessed as reduction in postprandial hyperglycemia at 5 mg/kg, po pretreated for 30 mins followed by maltose challenge and measured after 30 to 120 mins by OMTT. The test is classed as functional, organism-based. The method in brief: as §1

Calls of active or inactive are those of the source. The rule behind the calls is not given here.

The term inhibition denotes the percentage by which the read-out fell short of the control. A word on the IC50: it is the concentration needed to halve the response being measured.

Compound `CCc1ccc(C2=CCc3c(ccc4ccccc34)O2)cc1` yielded an inhibition in the test on Saccharomyces cerevisiae [1] of 91.7%. The IC50 in test [2] stood at 649 µM. `Oc1cc(O)c2c(c1)O[C@@H](c1ccc(O)c(O)c1)[C@H](O)C2` [(-)-CATECHIN] came in with a half-maximal inhibitory concentration (IC50) on Alpha glucosidase of 53.8 µM. The compound `Clc1ccc(C2C=C(c3ccccc3)Oc3ccc4ccccc4c32)cc1` (configuration not stated) showed an inhibition in the test on Saccharomyces cerevisiae [1] of 18.3%. Still for that read-out and setting: with `C1=C(c2ccccc2)Oc2ccc3ccccc3c2C1c1ccccc1` (configuration not stated) the figure was 39.6%; with `COc1ccc(C2C=C(c3ccc(O)cc3)Oc3ccc4ccccc4c32)cc1` (configuration not stated), 36.1%. Regarding `Cc1ccc(C2=CC(c3ccc(Cl)cc3)c3c(ccc4ccccc34)O2)cc1` (configuration not stated), the inhibition in the test on Saccharomyces cerevisiae [1] stood at 47.6%. The IC50 in test [2] was 898 µM.

In turn, `COc1ccc(C2CCc3c(ccc4ccccc34)O2)cc1` (configuration not stated) returned an inhibition in the test on Saccharomyces cerevisiae [1] of 19.7%. The same measure, in the same setting: with `Clc1ccc(C2=CC(c3ccc(Cl)cc3)c3c(ccc4ccccc34)O2)cc1` (configuration not stated) the figure was 14.9%. Take `C1=C(c2ccccc2)Oc2ccc3ccccc3c2C1`: in the test with Saccharomyces cerevisiae [1], the inhibition was determined as 10.8%. `COc1ccc(C2C=C(c3ccccc3)Oc3ccc4ccccc4c32)cc1OC` (configuration not stated) came in with an inhibition in the test with Saccharomyces cerevisiae [1] of 43.7%. In test [2], this compound displayed an IC50 of over 1000 µM. In the test on Saccharomyces cerevisiae [1], `C1=C(c2ccccc2)Oc2ccccc2C1c1ccccc1` (configuration not stated) gave an inhibition of 60.8%. Besides, the IC50 in test [2] stood at 62.3 µM. Further, the inhibition entry with Rattus norvegicus [3] was “Active”. Moreover, the Ratio IC50 with Saccharomyces cerevisiae [4] was 9. On to `C[C@H]1O[C@H](O[C@H]2[C@H](O)[C@@H](O)[C@@H](O[C@H]3[C@H](O)[C@@H](O)C(O)O[C@@H]3CO)O[C@@H]2CO)[C@H](O)[C@@H](O)[C@@H]1N[C@H]1C=C(CO)[C@@H](O)[C@H](O)[C@H]1O` (some centres not stated) [ACARBOSE], for which the inhibition result in the test on Rattus norvegicus [5] is “Active”. The compound further returned an inhibition with Saccharomyces cerevisiae [1] of 55.8%. The same compound registered an IC50 in test [2] of 544 µM. `Clc1ccc(C2=CC(c3ccccc3)c3ccccc3O2)cc1` (configuration not stated) registered an inhibition with Saccharomyces cerevisiae [1] of 69%. Besides, the IC50 in test [2] was determined as 950 µM.

Source of the values: ChEMBL document CHEMBL4308855, “Synthesis, in vitro and in vivo evaluation of 2-aryl-4H-chromene and 3-aryl-1H-benzo[f]chromene derivatives as novel α-glucosidase inhibitors” (Bioorg Med Chem Lett, 2019).
